Here are results for two compounds from publication PMC8524144 (International Journal of Pharmaceutics: X, 2021).

The test system of one data set is chymotrypsin. The note with it: ref Werle et al. (2006); cited from earlier work.
Data set [1] in a line: In vitro stability of hPTH. Type of data set: physicochemical. The method in brief: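 Peptide (1.0 mg teriparatide acetate per mL in 50 mM Tris, pH 6.5, no SBTI) mixed 1:1 with enzyme-free Tris buffer and incubated at 37 °C with shaking. Samples were taken at 2, 5, 10, 15, 30 and 60 min and quenched with an equal volume of 0.5% TFA. A zero-time mix served as 100%. Peptide was measured by C18 HPLC-UV. Run in duplicate.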

In a further data set the test system is trypsin. To be noted: ref Werle et al. (2006); cited from earlier work.
In a further data set the test system is aminopeptidase N. To be noted: ref Werle et al. (2006); cited from earlier work.
The subject of data set [2] is membrane-bound peptidases. The note with it: ref Werle et al. (2006); cited from earlier work.
For the next data set, the system named is pepsin. The note with it: ref Werle et al. (2006); cited from earlier work.
The test system of a further data set is elastase. The note with it: ref Werle et al. (2006); cited from earlier work.
For data set [3] the following is noted: SBTI at the levels found in the tested formulations; ref Hernández-Ledesma and Hsieh, 2017; Burshtein et al. 2018b; cited from earlier work.
Where [4] appears, read: 50 mM Tris buffer without protease, pH 6.5.

Usually share remaining stands for the share of the starting amount still present when the sample was taken. Low readings indicate more turnover, high ones less turnover. As for `CC[C@H](C)[C@H](NC(=O)[C@H](CCC(=O)O)NC(=O)[C@H](CO)NC(=O)[C@@H](NC(=O)[C@@H](N)CO)C(C)C)C(=O)N[C@@H](CCC(N)=O)C(=O)N[C@@H](CC(C)C)C(=O)N[C@@H](CCSC)C(=O)N[C@@H](Cc1cnc[nH]1)C(=O)N[C@@H](CC(N)=O)C(=O)N[C@@H](CC(C)C)C(=O)NCC(=O)N[C@@H](CCCCN)C(=O)N[C@@H](Cc1cnc[nH]1)C(=O)N[C@@H](CC(C)C)C(=O)N[C@@H](CC(N)=O)C(=O)N[C@@H](CO)C(=O)N[C@@H](CCSC)C(=O)N[C@@H](CCC(=O)O)C(=O)N[C@@H](CCCN=C(N)N)C(=O)N[C@H](C(=O)N[C@@H](CCC(=O)O)C(=O)N[C@@H](Cc1c[nH]c2ccccc12)C(=O)N[C@@H](CC(C)C)C(=O)N[C@@H](CCCN=C(N)N)C(=O)N[C@@H](CCCCN)C(=O)N[C@@H](CCCCN)C(=O)N[C@@H](CC(C)C)C(=O)N[C@@H](CCC(N)=O)C(=O)N[C@@H](CC(=O)O)C(=O)N[C@H](C(=O)N[C@@H](Cc1cnc[nH]1)C(=O)N[C@@H](CC(N)=O)C(=O)N[C@@H](Cc1ccccc1)C(=O)O)C(C)C)C(C)C` [hPTH(1–34), teriparatide], the “degradation by GIT protease chymotrypsin” value with chymotrypsin is listed as “rapidly degraded”. Also, in data set [1] (setting [4]), the fraction remaining at 0.25 h, 0.5 mg/mL turned out to be 100%; the amount remaining at 0.5 h, 0.5 mg/mL came to 100%; the share remaining at 1 h, 0.5 mg/mL worked out at 100%. Moreover, the “stability of hPTH(1–34) alone” value in data set [1] (no protease, no SBTI, 50 mM Tris buffer pH 6.5, 37 °C, HPLC-UV, n = 2) is on record as “stable for at least one hour”. Further, in the data set with trypsin, the “degradation by GIT protease trypsin” value is “rapidly degraded”. For the same compound, the “effect of aminopeptidase N on the degradation of hPTH(1–34)” value in the data set with aminopeptidase N is reported as “very limited effect”. In addition, the “effect of membrane-bound peptidases on the degradation of hPTH(1–34)” value in data set [2] is reported as “very limited effect”. Besides, the “degradation by GIT protease pepsin” value in the data set with pepsin is “rapidly degraded”. Further, in the data set on elastase, the “effect of elastase on the degradation of hPTH(1–34)” value is listed as “very limited effect”.
soybean trypsin inhibitor [SBTI]: the “tolerability in human trials” value in data set [3] is listed as “well tolerated”.
